# Hits are enriched below; roughly 2% of the tested compounds scored in any of these assays.
# Hep lipid drop = hepatic lipid droplet formation modulation | AML12 mouse hepatocytes, oleate lipid droplets, BODIPY imaging | 240,000 tested, 0.4% active | inhibition, % at 6.5 µM;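 active means lipid droplet intensity inhibited by at least 50%, with more than 500 cells counted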
#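 Assay system: AML12 mouse liver cells | Compound dosing: One dose, 6.5 µM compound | Read-out basis: Droplet intensity reduction, % inhibition | Measured by: Fluorescence imaging, 20x objective, two fields per well | Schedule: Overnight treatment with compound plus oleate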
# NTR1 ag = activates human neurotensin receptor 1; P30989; NTR1-U2OS beta-arrestin-GFP spot imaging, agonist mode; 330,000 tested, 0.17% active; activation, % at 20 µM;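 active means activation at or above 40% of the spot to cytoplasm intensity ratio, with at least 20 cells analyzed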;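 further: 0% = DMSO without peptide and 100% = 100 nM NTR1 peptide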
# Target sequence (P30989 whole entry, looked up): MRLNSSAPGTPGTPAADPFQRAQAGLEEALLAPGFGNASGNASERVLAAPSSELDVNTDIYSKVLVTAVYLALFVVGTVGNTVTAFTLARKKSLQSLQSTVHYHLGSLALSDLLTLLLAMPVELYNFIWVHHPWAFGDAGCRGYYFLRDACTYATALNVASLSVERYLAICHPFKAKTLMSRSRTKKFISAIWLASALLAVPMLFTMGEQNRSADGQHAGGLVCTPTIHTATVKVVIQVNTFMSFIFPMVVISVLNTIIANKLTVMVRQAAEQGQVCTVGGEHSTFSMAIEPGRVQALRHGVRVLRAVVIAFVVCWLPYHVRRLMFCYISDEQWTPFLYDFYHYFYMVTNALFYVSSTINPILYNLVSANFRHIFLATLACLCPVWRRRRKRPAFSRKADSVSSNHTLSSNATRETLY
# Beta2AR agonist = activates human beta-2 adrenergic receptor causing internalization; Am2.2-beta2AR cells, FAP receptor internalization, flow cytometry; response, % (no concentration beside the values); P07550; AID 504454; 340,000 tested, 0.43% active;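 active means response above a set limit, near 3 SD of response in nonfluorescent compounds, cut at about 42% in these data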
# H9c2 TAG inh = reduces triacylglycerol accumulation in H9c2 cells; Nile Red lipid (TAG) fluorescence; cells loaded with 200 µM oleic acid; inhibition, % at 12.5 µM; 230,000 tested, 0.66% active;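 active means pattern-corrected inhibition of lipid staining of at least 50% with the nuclear-stain viability signal not falling by more than 50%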;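 further: 0% = DMSO wells and 100% = triacsin C control wells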
# Arr AP2 block = human beta-arrestin and AP2 interaction inhibition; FITC-arrestin peptide / GST-AP2 beads, flow cytometry; AP2 beta2 appendage carries R879A mutation; inhibition, % at 10 µM; 340,000 tested, 0.31% active;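 active means inhibition above a set limit, near 3 SD of compounds lacking own fluorescence, cut at about 54% in these data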;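 further: plate controls were DMSO wells for no effect and 5 µM unlabelled arrestin peptide for full effect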
#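 System: GST-AP2 R879A glutathione beads; medium: PBS, Tween 20 0.05%, BSA 0.1%; reagent: fluorescein-tagged arrestin peptide at 50 nM final; schedule: pre-incubation 12 min, peptide binding 1 h, room temperature; detection: flow cytometry, FL1 (488/535 nm); read-out: inhibition as reduced fluorescein signal on beads, percent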
# GRK2 inh = human GRK2 inhibition via aptamer displacement | bead flow cytometry, FAM-aptamer displacement from GRK2 | inhibition of aptamer binding, % at 10 µM | 330,000 tested, 0.59% active | P25098;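 active means inhibition of aptamer binding above 40%, roughly 3 SD of noise, on plates passing a quality check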;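 further: median bead fluorescence of bound FAM aptamer so fluorescent compounds give negative values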
# GRK2 inh confirm = human GRK2 inhibition confirmation, cherry pick 1; shares compounds with GRK2 inh; bead-bound GRK2, FAM-aptamer displacement, flow cytometry; aptamer displacement, % at 10 µM; 2,000 tested, 4% active; AID 504451;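 active means aptamer displacement above 40%, near three times the noise of non-fluorescent compounds, on plates passing quality checks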;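 further: negative values mostly reflect intrinsic compound fluorescence rather than true enhancement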
# Aptamer quench 1 = fluorescent aptamer quenching in GRK2 counter-screen dose response; shares compounds with GRK2 inh; Fluorescent RNA aptamer beads, flow cytometry; active compounds read high; fluorescence change (kMESF span), kMESF (no concentration beside the values); 110 tested, under 10 active; AID 504521;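 active means compounds whose bead fluorescence drops by more than 37 kMESF across the dose range, marking them as dye quenchers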
# FAM quench CP1 = aptamer fluorescence quenching in GRK2 counter-screen; shares compounds with GRK2 inh; Carboxyfluorescein RNA aptamer on beads, flow cytometry quenching; active compounds read low; fluorescence response (% of DMSO), % at 10 µM; 2,000 tested, under 10 active; AID 504580;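 active means compounds that quench the bead-bound fluorescent RNA probe, cutting fluorescence to under half of the solvent control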;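 further: counterscreen run without GRK2 so only probe quenching by compound is measured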
# GRK2 confirm 2 = confirmation of human GRK2 inhibitors binding RNA aptamer site. shares compounds with GRK2 inh. bead-bound GRK2, FAM-aptamer displacement, flow cytometry. inhibition of aptamer binding, % at 10 µM. 360 tested, under 10 active;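 active means inhibition of aptamer binding above 40%, about triple the noise seen with nonglowing compounds, on plates passing quality control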;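 further: negative values mostly come from compounds that fluoresce themselves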
# FAM quench CP2 = quenches fluorescent RNA aptamer, GRK2 hit artifact; shares compounds with GRK2 inh; carboxyfluorescein RNA aptamer beads, flow cytometry quenching; active compounds read low; fluorescence response vs DMSO, % at 10 µM; 360 tested, under 10 active; AID 588494;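 active means response vs DMSO under 50%, meaning signal dropped by over half, treated as fluorescence quencher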;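 further: labelled aptamer on streptavidin beads without GRK2 as a quench counter-screen; 100% = bead fluorescence of DMSO wells and lower means quenching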
# FAM quench DR = aptamer fluorescence quenching in GRK2 powder counter-screen | shares compounds with GRK2 inh | Bead-bound FAM RNA aptamer fluorescence quenching, flow cytometry; active compounds read low | fluorescence ratio to DMSO, % at 11.1 µM | 35 tested, under 10 active | AID 588496;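 active means compounds that dim the fluorescent label, raw bead signal shifting by over 33 units between lowest and highest dose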
# The depositor's hits bear a star; x = no result shown.
SMILES,Hep lipid drop,NTR1 ag,Beta2AR agonist,H9c2 TAG inh,Arr AP2 block,GRK2 inh,GRK2 inh confirm,FAM quench CP1,others
CCOC(=O)c1sc2nc3c(SCC(=O)O)cc(C(=O)c4ccccc4O)cn3c(=O)c2c1C,7,0,20,4,5,63*,17,98,
COCCN1Cc2cccc(C(=O)Nc3ccc(-c4nc5ccccc5[nH]4)cc3)c2C1=O,3,6,0,x,11,0,x,x,
Cc1cccc(Oc2ccc(S(=O)(=O)N3CCCCC3)cc2NC(=O)C2=COCCO2)c1,x,-2,6,5,2,31,-4,97,
O=C(c1ccc(N2CCCC2=O)cc1)N1CCN(c2cccc(C(F)(F)F)c2)CC1,x,0,-11,-12,-6,x,x,x,
CCOc1ccccc1C1c2[nH]c3ccccc3c2C[C@H]2C(=O)N(C3CCN(Cc4ccccc4)CC3)CC(=O)N12 (some centres not stated),2,6,15,x,30,0,-13,101,
O=C(Nc1cccnc1)c1ccccc1Cl,-4,-1,-4,1,15,81*,-2,97,
Cc1cc(Cl)ccc1NS(=O)(=O)c1c(C)[nH]c(=O)[nH]c1=O,3,0,-2,x,-7,1,x,x,
COc1ccccc1NC(=S)N1C2CCC1CC(NC(=O)NC13CC4CC(CC(C4)C1)C3)C2 (configuration not stated),x,1,3,x,-9,46*,1,92,
O=C(CCCC(=O)N(c1ccc(F)cc1)C(C(=O)NC1CCCC1)c1ccc(O)cc1)Nc1ccccn1 (configuration not stated),-3,0,7,x,6,0,x,x,
COC(=O)c1ccccc1NC(=O)CCS(=O)(=O)c1ccc(Br)cc1,-9,x,1,x,5,x,x,x,
COc1ccc(CN2CC(C(=O)NCCCN3CCCCC3)CC2=O)cc1 (configuration not stated),-3,-2,3,x,33,0,x,x,
CCN(c1ccc(OC)cc1)S(=O)(=O)c1nnc(NC(=O)CC(C)C)s1,-3,2,-2,x,10,2,x,x,
Cc1cc(OC(C)C(=O)NCc2ccncc2)c2c(C)cc(=O)oc2c1 (configuration not stated),15,-2,24,x,16,2,x,x,
CNC(=O)c1[nH]cnc1C(=O)Nc1ccc(F)cc1,15,0,3,x,11,89*,-3,142,Aptamer quench 1=9.5
CC1(C(=O)NS(=O)(=O)c2cccc(OC(F)F)c2)CCN1C(=O)CCc1cccs1 (configuration not stated),x,x,x,8,x,x,x,x,
O=C(NCc1ccncc1)c1cccc(Cn2cc(Br)cn2)c1,x,0,-5,1,-1,0,4,98,
Cc1oc(-c2ccccc2Cl)nc1CSc1nc2c(c(=O)[nH]1)CCC2,18,1,-11,-8,24,56*,7,99,
Nc1nc(-c2cc3ccccc3o2)cs1,-13,2,-1,-1,13,0,x,x,
COc1ccccc1N1CCN(C(=O)CN(C2CCCCC2)S(C)(=O)=O)CC1,-11,3,1,-1,6,47*,1,98,
CC(=O)N1CCN(Cc2nc3cc(Cl)ccc3c(=O)[nH]2)CC1,0,-1,-3,9,-22,87*,42*,100,Aptamer quench 1=9.8;GRK2 confirm 2=-3;FAM quench CP2=96;FAM quench DR=102
CN(C(=O)c1cccc(Nc2ccc(-c3ccc4c(c3)OCCO4)nn2)c1)C1CCCCC1,-4,9,7,13,-1,0,4,103,
COc1ccc(-n2ccc(=O)c(C(=O)O)n2)c(OC)c1,9,0,12,x,13,0,x,x,
O=S(=O)(NCC(c1ccc2c(c1)OCO2)N1CCOCC1)c1ccc(Br)cc1 (configuration not stated),x,0,4,10,6,3,x,x,
O=C(CCS(=O)(=O)c1ccc(Br)s1)Nc1ccccc1Br,-9,0,-1,15,14,88*,12,94,Aptamer quench 1=-5.6;FAM quench DR=98
Cc1ccc(S(=O)(=O)c2nc(S(C)(=O)=O)sc2N2CCC3(CC2)OCCO3)cc1,-16,0,0,13,10,52*,x,x,GRK2 confirm 2=-1;FAM quench CP2=100
SMILES,Hep lipid drop,NTR1 ag,Beta2AR agonist,H9c2 TAG inh,Arr AP2 block,GRK2 inh,GRK2 inh confirm,FAM quench CP1,others
Cc1ccc2c(CC(=O)OCC(=O)N(CC(C)C)c3c(N)n(Cc4ccccc4)c(=O)[nH]c3=O)coc2c1,x,0,1,2,-6,83*,0,114,
O=C(O)Cc1ccc(-n2cccc2)cc1,-2,1,2,9,14,99*,99*,121,Aptamer quench 1=9.5;FAM quench DR=98
COc1ccc(-c2sc3cc(OC)c(OC)cc3c2C#CC2(O)CCCCC2)cc1,x,16,6,32,-10,83*,-3,96,
N#Cc1ccccc1OCC(=O)OCC(=O)c1ccc[nH]1,x,-2,-3,1,15,5,x,x,
COc1ccc(NC(=O)c2ccccc2NC(=O)c2cccs2)cc1,0,2,8,x,-4,1,x,x,
CCOC(=O)Cn1c(=NC(=O)C(C)(C)C)sc2cc([N+](=O)[O-])ccc21,-6,1,-5,x,9,52*,x,x,GRK2 confirm 2=-21;FAM quench CP2=102
COc1cccc(NC(=O)c2cccnn2)c1,0,0,-2,x,6,41*,0,98,
Cc1ccc2c(c1)c1nnc(SCC(=O)N3CCN(c4ccc(F)cc4)CC3)nc1n2CC(=O)O,-31,-2,-4,x,-5,100*,x,x,GRK2 confirm 2=2;FAM quench CP2=99
